In paper PMC11387822 (Scientific Reports, 2024):
“Also recorded” adds a separate entry of the source.

What was measured:
BuChE = BuChE (Homo sapiens, UniProt P06276); assay: In vitro BuChE inhibitory activity; assay type: biochemical; conditions: for BuChE IC50: mean ± SD (n = 3)
AChE [1] = target: T1, AChE (Homo sapiens, UniProt P22303); assay: In vitro AChE inhibitory activity; assay type: biochemical; conditions: for AChE IC50: mean ± SD (n = 3)
BACE1 = BACE1 (Homo sapiens, UniProt P56817); assay: BACE1 inhibitory activity, FRET-based assay kit; assay type: biochemical
AChE [2] = target: T1, AChE; assay: Kinetic characterization of AChE inhibition; assay type: biochemical
[3] = Metal chelating activity by UV-visible spectrometry, mole ratio method; assay type: physicochemical; conditions: UV 200-600 nm, methanol, 5d 20 μM, Fe3+ 0-50 μM, 30 min room temperature
Method in brief: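 Test compound (20 μM in absolute methanol) was titrated with FeCl3 (0–50 μM Fe3+) and incubated 30 min at room temperature. UV absorption from 200 to 600 nm was recorded with and without Fe3+ in a 1 cm quartz cuvette. Complex stoichiometry was taken from the mole ratio method.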

T1 sequence (P22303 32-614): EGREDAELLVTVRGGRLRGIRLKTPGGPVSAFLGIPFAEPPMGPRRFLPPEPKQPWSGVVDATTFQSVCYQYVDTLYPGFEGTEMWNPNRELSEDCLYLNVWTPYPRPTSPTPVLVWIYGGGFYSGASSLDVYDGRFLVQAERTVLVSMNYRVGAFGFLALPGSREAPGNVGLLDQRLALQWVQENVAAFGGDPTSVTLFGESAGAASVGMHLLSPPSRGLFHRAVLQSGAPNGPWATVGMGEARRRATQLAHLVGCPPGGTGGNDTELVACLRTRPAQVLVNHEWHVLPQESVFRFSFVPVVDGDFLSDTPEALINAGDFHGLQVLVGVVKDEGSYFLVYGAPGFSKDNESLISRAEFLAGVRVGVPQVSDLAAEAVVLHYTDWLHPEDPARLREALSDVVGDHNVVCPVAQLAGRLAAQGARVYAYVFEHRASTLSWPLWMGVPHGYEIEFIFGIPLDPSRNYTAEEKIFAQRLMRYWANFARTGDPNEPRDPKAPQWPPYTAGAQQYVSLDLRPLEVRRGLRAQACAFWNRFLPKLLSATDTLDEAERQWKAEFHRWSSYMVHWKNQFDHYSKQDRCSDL
Chain of BACE1 (P56817 46-501): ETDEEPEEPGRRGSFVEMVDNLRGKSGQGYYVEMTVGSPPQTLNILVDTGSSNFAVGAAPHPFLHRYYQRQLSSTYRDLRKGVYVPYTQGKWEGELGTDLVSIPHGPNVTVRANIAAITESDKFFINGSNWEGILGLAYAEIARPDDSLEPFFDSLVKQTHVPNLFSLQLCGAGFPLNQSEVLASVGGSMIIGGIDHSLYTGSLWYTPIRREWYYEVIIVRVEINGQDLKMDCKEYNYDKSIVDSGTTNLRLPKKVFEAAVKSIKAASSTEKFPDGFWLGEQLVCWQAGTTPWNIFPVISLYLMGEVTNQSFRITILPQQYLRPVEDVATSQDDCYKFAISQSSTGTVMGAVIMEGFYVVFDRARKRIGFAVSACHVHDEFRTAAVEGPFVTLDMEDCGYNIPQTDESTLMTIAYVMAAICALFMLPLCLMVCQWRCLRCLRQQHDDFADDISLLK
Chain of BuChE (P06276 29-602): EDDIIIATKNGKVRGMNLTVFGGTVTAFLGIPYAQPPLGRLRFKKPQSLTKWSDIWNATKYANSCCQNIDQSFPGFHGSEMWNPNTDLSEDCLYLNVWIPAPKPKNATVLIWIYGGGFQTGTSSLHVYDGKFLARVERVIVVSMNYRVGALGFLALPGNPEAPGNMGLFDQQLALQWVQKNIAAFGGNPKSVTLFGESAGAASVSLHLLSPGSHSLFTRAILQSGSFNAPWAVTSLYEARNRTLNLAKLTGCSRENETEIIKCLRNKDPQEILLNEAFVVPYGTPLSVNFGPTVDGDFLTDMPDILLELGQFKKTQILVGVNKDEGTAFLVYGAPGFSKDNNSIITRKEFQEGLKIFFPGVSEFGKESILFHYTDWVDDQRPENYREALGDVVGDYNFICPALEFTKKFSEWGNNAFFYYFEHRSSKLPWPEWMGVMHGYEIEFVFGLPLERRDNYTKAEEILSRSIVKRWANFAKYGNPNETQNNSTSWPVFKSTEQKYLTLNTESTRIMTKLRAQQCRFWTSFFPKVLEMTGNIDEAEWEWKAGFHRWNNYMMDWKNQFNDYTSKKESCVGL

For `Cn1cc(-c2cc(C(=O)NN=Cc3ccccc3)no2)c2ccccc21` [Compound 5a, N'-Benzylidene-5-(1-methyl-1H-indol-3-yl)isoxazole-3-carbohydrazide], the “BuChE IC50” value (BuChE) was “no inhibitory potencies” and the “AChE IC50” value (AChE [1]) was “no inhibitory potencies”.

With `Cn1cc(-c2cc(C(=O)NN=Cc3ccccc3O)no2)c2ccccc21` [Compound 5b, N'-(2-Hydroxybenzylidene)-5-(1-methyl-1H-indol-3-yl)isoxazole-3-carbohydrazide] the IC50 (BuChE) was 92.8 ± 2.29 µM and the IC50 (BACE1) was 2.79 ± 0.52 µM.

With `Cn1cc(-c2cc(C(=O)NN=Cc3ccccc3F)no2)c2ccccc21` [Compound 5h, N'-(2-Fluorobenzylidene)-5-(1-methyl-1H-indol-3-yl)isoxazole-3-carbohydrazide] the “AChE IC50” value (AChE [1]) was “no potency”.

`Cn1cc(-c2cc(C(=O)NN=Cc3cccc([N+](=O)[O-])c3)no2)c2ccccc21` [Compound 5k, N'-(3-Nitrobenzylidene)-5-(1-methyl-1H-indol-3-yl)isoxazole-3-carbohydrazide] gave an IC50 (BuChE) of 71.3 ± 0.76 µM.

Compound `COc1cccc(C=NNC(=O)c2cc(-c3cn(C)c4ccccc34)on2)c1O` [Compound 5g, N'-(2-Hydroxy-3-methoxybenzylidene)-5-(1-methyl-1H-indol-3-yl)isoxazole-3-carbohydrazide] has an IC50 (AChE [1]) of 63.8 ± 4.04 µM.

For `Cn1cc(-c2cc(C(=O)NN=Cc3ccccc3Cl)no2)c2ccccc21` [Compound 5i, N'-(2-Chlorobenzylidene)-5-(1-methyl-1H-indol-3-yl)isoxazole-3-carbohydrazide], the “AChE IC50” value (AChE [1]) was “no potency”.

With `Cn1cc(-c2cc(C(=O)NN=Cc3cccc(Br)c3)no2)c2ccccc21` [Compound 5j, N'-(3-Bromobenzylidene)-5-(1-methyl-1H-indol-3-yl)isoxazole-3-carbohydrazide] the “AChE IC50” value (AChE [1]) was “no potency” and the IC50 (BACE1) was 1.99 ± 0.15 µM.

For `COc1cccc(C=NNC(=O)c2cc(-c3cn(C)c4ccccc34)on2)c1` [Compound 5d, N'-(3-Methoxybenzylidene)-5-(1-methyl-1H-indol-3-yl)isoxazole-3-carbohydrazide], the “BuChE IC50” value (BuChE) was “no notable inhibition; also recorded: no potency”, the IC50 (AChE [1]) was 29.5 ± 0.31 µM and the Ki (AChE [2]) was 19.3 µM. For the same compound, the “inhibition pattern on AChE” value (AChE [2]; Lineweaver-Burk: Km increased, Vmax unchanged) was “competitive”, the IC50 (BACE1) was 2.85 ± 0.09 µM and the “metal chelating ability against Fe3+” value [3] was “had biometal chelation ability”.
